The data set can be described thus: Toxicity liver stage against HepG2, at 10uM. The format is cell-based. Details: test concentration 10 uM, cell line HepG2-A16-CD81EGFP. To be noted: human, HepG2-A16-CD81EGFP cells; read-out: INHIBITION
Summed up:
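Uninfected HepG2-A16-CD81EGFP cells, 3 × 10^3 per well, 1536-well, plated on prespotted compound at 10 μM final, parasite-free screening media added to match infected plates; puromycin 10 μM positive, DMSO 0.5% negative; run in parallel with 48 h PbLuc assay at 37 °C, 5% CO2; viability by CellTiter-Glo luminescence, normalized to controls.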
Turning to `CCc1c(C)nc(SCc2ccccn2)[nH]c1=O`, the cytotoxicity at 10 µM stood at 9.56%.

Take `CCOc1ccc(NC(=O)c2cnc(N3CCCC3)nc2C)cc1`: the cytotoxicity at 10 µM is -7.81%.

Turning to `COc1ccc(CN2CCCC2c2cccc(F)c2)c(OC)c1OC` (configuration not stated), the cytotoxicity at 10 µM is 3.48%.

As to `COc1ccc(Cl)cc1NCc1nc2[nH]c(C)c(C)c(=O)n2n1`, the cytotoxicity at 10 µM was found to be 0.308%.

On to `Cc1nc2oc(C(=O)N3CCCC3)c(N)c2c2c1CCCC2`, for which the cytotoxicity at 10 µM is -6.95%.

Turning to `Cn1nc(CNC(=O)c2cccc(C(F)(F)F)c2)c2c1CCOC2`, the cytotoxicity at 10 µM stood at 4.07%.

On to `CC1CC2(CCN(C(=O)c3csnn3)CC2)c2ccccc21` (configuration not stated), for which the cytotoxicity at 10 µM is -137%.

Turning to `c1ccc(NC[C@@H]2CCC[C@@H]3CN(Cc4csnn4)C[C@@H]32)nc1`, the cytotoxicity at 10 µM was -114%.

Take `COCC(C)NC(=O)c1cn(C(C)(C)C)c2ncccc12` (configuration not stated): the cytotoxicity at 10 µM is 2.69%.

`CSCCC(CO)NC(=O)c1sc(-c2ccccc2Cl)nc1C` (configuration not stated): the cytotoxicity at 10 µM is 1.11%.

On to `O=C(Cn1ccc2ccccc21)NCc1ccc(C(=O)O)cc1`, for which the cytotoxicity at 10 µM is -6.13%.

Regarding `COCCO[C@@H]1C[C@H]2CN(C(=O)c3cnccn3)CCN2C1`, the cytotoxicity at 10 µM was -8.58%.

Take `CC(=O)Nc1ncc(S(=O)(=O)Nc2ccccc2F)s1`: the cytotoxicity at 10 µM was found to be 14.4%.

As for `CN(C)CCCNC(=O)c1nnsc1-c1ccccc1`, the cytotoxicity at 10 µM turned out to be 5.75%.

Take `CCn1cc(NC(=O)C(C)n2ncc(Cl)c2C)c(C(=O)NC)n1` (configuration not stated): the cytotoxicity at 10 µM came out at 9.51%.

On to `O=C1CC(c2ccc(F)cc2)c2snc(C(=O)O)c2N1` (configuration not stated), for which the cytotoxicity at 10 µM is 0.833%.

Regarding `COc1ccc(C2=NOC(C#N)C2)cc1` (configuration not stated), the cytotoxicity at 10 µM was -11.2%.

As for `OCCc1cc(C2CCCN2c2ncccn2)n[nH]1` (configuration not stated), the cytotoxicity at 10 µM worked out at 5.56%.

On to `NC(=O)CN1CCCC(Cc2ccc(N3CCOCC3)nn2)C1` (configuration not stated), for which the cytotoxicity at 10 µM was found to be 8.21%.

Turning to `CCCn1cc(CN2CCCC2c2cccc(-n3ccnc3)n2)cn1` (configuration not stated), the cytotoxicity at 10 µM was -19.6%.

Consider `Cc1noc(C)c1-c1cncc(C2CCCN2Cc2nccs2)n1` (configuration not stated), for which the cytotoxicity at 10 µM was -14.2%.

As to `Cc1cc(N(C)C)nc(C2(C)CCCN2C(=O)c2ccccc2)n1` (configuration not stated), the cytotoxicity at 10 µM is -27.4%.

With `CN(C)Cc1ccnc(C2CCCN2Cc2cccc(F)c2F)n1` (configuration not stated), the cytotoxicity at 10 µM came to 2.22%.

For `Cc1cc2cc(C(=O)N3C[C@H](O)[C@]4(CCCO4)C3)ccc2o1`, the cytotoxicity at 10 µM is -10.9%.

For the compound `c1cnc(N2CCCC(c3cncc(-n4ccnc4)n3)C2)nc1` (configuration not stated), the cytotoxicity at 10 µM was -11.8%.

For `c1cnc(N2CCC(c3n[nH]c4ncccc34)C2)nc1` (configuration not stated), the cytotoxicity at 10 µM is -4.47%.

As to `CC1(C(=O)NCc2cccc(C(F)(F)F)c2)CCOCC1`, the cytotoxicity at 10 µM came to 7.63%.

For the compound `Cc1ccc(-n2nc3n(c2=O)CCN(C(=O)c2ccc(Cl)cc2)C3)cc1`, the cytotoxicity at 10 µM amounted to 6.78%.

For `Cc1ccc(CNC(=O)CN(CCC(N)=O)c2ccc(F)cc2)cc1`, the cytotoxicity at 10 µM was -2.62%.

`COc1ccc(CNC(=O)C(NC(=O)Cc2ccccc2)C(C)C)cn1` (configuration not stated): the cytotoxicity at 10 µM is -0.943%.

In the case of `NC(=O)COc1ccc(C2NC(=O)CN2Cc2ccc(Br)cc2)cc1` (configuration not stated), the cytotoxicity at 10 µM is -7.38%.

As to `COCCCC(=O)NCc1cccc(NC(N)=O)c1`, the cytotoxicity at 10 µM is 0.808%.

As for `OCCN(Cc1cccnc1)c1ncc(Br)cn1`, the cytotoxicity at 10 µM was found to be 9.68%.

On to `CC1CN(c2ncnc3cccc(F)c23)CCO1` (configuration not stated), for which the cytotoxicity at 10 µM was determined as 16.1%.

For the compound `CCN(CC1CCCO1)C(=O)CSCC(=O)Nc1ccc(C)cc1` (configuration not stated), the cytotoxicity at 10 µM is -1.69%.

Turning to `Cn1cc(-c2nc(CN3CCn4c(nnc4C4CC4)C3)cs2)cn1`, the cytotoxicity at 10 µM is -1.07%.

Take `COCCOc1ccc(NC(=O)N2CCOC(C(N)=O)C2)cc1F` (configuration not stated): the cytotoxicity at 10 µM is -140%.

In the case of `COc1nc(C)ccc1CNC(=O)NC(C)(C)c1ncc(C)s1`, the cytotoxicity at 10 µM was determined as 14.7%.

Take `CC(C)Cn1cc(NC(=O)NCC2CCN(c3ccccc3)C2)cn1` (configuration not stated): the cytotoxicity at 10 µM is 2.53%.

For the compound `Cn1nc2c(cc1=O)CN(Cc1ccc(-n3cccn3)cc1)CC2`, the cytotoxicity at 10 µM is -141%.

Regarding `CCN(Cc1cccc(NC(=O)COCCOC)c1)C(C)=O`, the cytotoxicity at 10 µM is -136%.

Turning to `COc1ccccc1N1CCC(CNC(=O)N(C)Cc2ccco2)C1` (configuration not stated), the cytotoxicity at 10 µM is -146%.

In the case of `CCCc1nnnn1Cc1cn2c(C)cccc2n1`, the cytotoxicity at 10 µM is -8.51%.

Consider `Cc1cc(CNC(=O)CCN2CCN(c3ccccn3)CC2)c(C)o1`, for which the cytotoxicity at 10 µM is 1.71%.

Consider `CN(Cc1cc(Cl)ccc1Cl)Cc1ncnn1C`, for which the cytotoxicity at 10 µM is -0.943%.

`CC(=O)c1ccc(Cl)c(Cl)c1OCC(=O)NC(C)C`: the cytotoxicity at 10 µM is -9.66%.

On to `Cc1cc(NC(=O)N(C)C2CCCN(c3ccccc3)C2=O)n(C)n1` (configuration not stated), for which the cytotoxicity at 10 µM is 5.42%.

On to `Cc1cccc(CCC(=O)Nc2cccnc2N2CCC(O)CC2)c1`, for which the cytotoxicity at 10 µM was -2.25%.

On to `CC(Nc1ccc(CN2CCCC2=O)cc1)C(=O)N(C)CCC#N` (configuration not stated), for which the cytotoxicity at 10 µM was 13.7%.

For the compound `Cc1ccc(NCc2ccco2)cc1N1CCOC1=O`, the cytotoxicity at 10 µM was -10.6%.

Regarding `CNC(=O)NCC(CO)Cc1ccccc1OC(F)(F)F` (configuration not stated), the cytotoxicity at 10 µM was 5.97%.

`CC(C)N(C)CCCNC(=O)c1cnc(-c2ccccc2)nc1`: the cytotoxicity at 10 µM was -6.13%.

With `CC(C)(C)OC(=O)N1CCCC[C@H]1C(=O)NCc1nccs1`, the cytotoxicity at 10 µM was -9.39%.

On to `Cc1nc(C)n(C2CCCN(C(=O)CCCn3ccnc3)C2)n1` (configuration not stated), for which the cytotoxicity at 10 µM turned out to be 2.24%.

In the case of `CS(=O)(=O)NCc1nnc2n1CCN(Cc1ccc(F)cc1)C2`, the cytotoxicity at 10 µM is -72.7%.

For `O=C(C1CCOC1)N1CCC2(CC1)CN(Cc1nccs1)CCO2` (configuration not stated), the cytotoxicity at 10 µM is -75%.

Consider `Cc1ccc(C(=O)N2CCN(C)C3(CCC(=O)N(C)CC3)C2)c(F)c1` (configuration not stated), for which the cytotoxicity at 10 µM was -1.68%.

For `CCc1nnc(NC(=O)c2ccc(C3CCCN3CC(C)C)s2)s1` (configuration not stated), the cytotoxicity at 10 µM worked out at 2.14%.

Take `Cc1nc(NC(=O)NC2CC(=O)N(C(C)C)C2)nn1C(C)C` (configuration not stated): the cytotoxicity at 10 µM is -1.55%.

As to `CC(=O)N1CCN(Cc2ccc3c(c2)OCCO3)CC(O)C1` (configuration not stated), the cytotoxicity at 10 µM was 4.14%.

As to `Cc1cnccc1NCCNC(=O)[C@H]1CNC[C@H](C(=O)N2CCCC2)C1`, the cytotoxicity at 10 µM is -124%.

For the compound `COc1ccc(-c2noc(Cn3cc(C)cn3)n2)c(OC)c1OC`, the cytotoxicity at 10 µM is -8.42%.

With `COc1ccc2c(c1)CC(NCCCn1nc(C)nc1C)CC2` (configuration not stated), the cytotoxicity at 10 µM is -3.27%.

As for `OCC1(O)CCCN(Cc2ccc(-c3cc[nH]n3)s2)CC1` (configuration not stated), the cytotoxicity at 10 µM is -141%.

As to `COCCCN1C(=O)CC[C@H]2CN(Cc3ccc4occc4c3)CC[C@H]21`, the cytotoxicity at 10 µM was found to be 8.98%.

For `O=C(N[C@H]1CN(C2CCOCC2)C[C@@H]1C1CC1)c1ccon1`, the cytotoxicity at 10 µM was 5.21%.

As to `COc1ccc(F)cc1CN1CCC(O)(CN2CCCCC2)C1` (configuration not stated), the cytotoxicity at 10 µM was -12%.

For the compound `OC1COCCN(Cc2cccc(N3CCOCC3)c2)C1` (configuration not stated), the cytotoxicity at 10 µM was -12.6%.

For the compound `Cc1cc(N2CCC3(CCC(=O)N(CCCO)C3)CC2)nc(N(C)C)n1`, the cytotoxicity at 10 µM is -0.116%.

Turning to `Cc1cccc(C)c1NC(=O)c1cccc(N(C)S(C)(=O)=O)c1C`, the cytotoxicity at 10 µM was determined as 3.03%.

`CCCc1cc(=O)[nH]c(-c2ccccc2CN(C)CCn2cccn2)n1`: the cytotoxicity at 10 µM was -1.41%.

In the case of `O=C(CCn1cncn1)N1CC[C@@H](c2ccc3ccccc3c2)[C@H](O)C1`, the cytotoxicity at 10 µM was -5.16%.

For `O=C(O)c1cc(-c2cccs2)nc2c(Br)cnn12`, the cytotoxicity at 10 µM is -9.24%.

As for `Cc1ccc(=O)n(CC2(O)CCN(Cc3cnc(C)nc3)CC2)n1`, the cytotoxicity at 10 µM worked out at 4.3%.

For the compound `Cc1cc(C)n(C2CCCN(C(=O)c3ccc4c(c3)COC4)C2)n1` (configuration not stated), the cytotoxicity at 10 µM was -6.1%.

With `Cc1nc(C)n(C2CCCN(C(=O)c3ccc(O)nc3)C2)n1` (configuration not stated), the cytotoxicity at 10 µM was -1.95%.

Consider `Cc1cc(C)n(CC2CN(Cc3cc(C)on3)CCO2)n1` (configuration not stated), for which the cytotoxicity at 10 µM is -9.71%.

As for `CN(CC(=O)N1CCC(C(O)c2ccccc2)CC1)c1cnccn1` (configuration not stated), the cytotoxicity at 10 µM is -2.9%.

Consider `Fc1cccc(-c2nc(CN3CCn4c(nnc4C4CC4)C3)co2)c1`, for which the cytotoxicity at 10 µM was 4.4%.

`Cc1ccc(NC2CCN(C(=O)c3cccc4ncccc34)CC2)nn1`: the cytotoxicity at 10 µM amounted to 7.51%.

`O=C(Cc1ccc(-n2cccn2)cc1)N1CCN2CCCCC2C1` (configuration not stated): the cytotoxicity at 10 µM turned out to be 4.31%.

With `CCc1noc(C(C)N2CCNCC2)n1` (configuration not stated), the cytotoxicity at 10 µM is -3.46%.

With `CC(NC(=O)c1cc(Br)c2c(c1)OCCO2)C(N)=O` (configuration not stated), the cytotoxicity at 10 µM was -1.06%.

For the compound `COc1c(C2CCCN2C(=O)c2cncnc2C)c(C)nn1C` (configuration not stated), the cytotoxicity at 10 µM was -6.19%.

Regarding `Cc1cnn(C2CCCN(C(=O)CCCOc3cccc(F)c3)C2)c1` (configuration not stated), the cytotoxicity at 10 µM was 6.71%.

In the case of `CC(OCC(F)(F)F)C(=O)Nc1ccc(-n2cncn2)nc1` (configuration not stated), the cytotoxicity at 10 µM stood at 3.44%.

Consider `CCOc1ccccc1C1CCCN1` (configuration not stated), for which the cytotoxicity at 10 µM was -14.1%.

As for `CN(C)S(=O)(=O)c1ccc(-c2nc(C#N)c(NC(C)(C)C)o2)o1`, the cytotoxicity at 10 µM is -12.3%.

With `c1cc2nccc(CC3CCCN(C4CCOCC4)CC3)c2cn1` (configuration not stated), the cytotoxicity at 10 µM was -8.24%.

Turning to `CNC(=O)CN1CCOCC12CCN(C(=O)c1ccc(C)cc1)CC2`, the cytotoxicity at 10 µM was -87.6%.

Regarding `Cn1nnc2c1CCN(Cc1nccs1)C2COCc1ccccc1` (configuration not stated), the cytotoxicity at 10 µM is -2.01%.

Consider `Cc1ncsc1CN1C[C@@H](OCc2ccncc2)[C@H]2OCCC[C@H]21`, for which the cytotoxicity at 10 µM is -148%.

As to `CN(C)[C@@H]1CCN(C(=O)Cc2ccc(F)cc2)[C@H]1Cc1ccncc1`, the cytotoxicity at 10 µM was -84.7%.

On to `COCC1CN(C(=O)Cc2ccccn2)Cc2c1cnn2CC1CC1` (configuration not stated), for which the cytotoxicity at 10 µM is -69.1%.

On to `c1cc(CNCc2ccc(Cn3cncn3)cc2)c2c(c1)OCCO2`, for which the cytotoxicity at 10 µM turned out to be 0.585%.

Consider `CN(C)CCN1CCO[C@@H]2CN(C(=O)c3cccs3)CC[C@@H]2C1`, for which the cytotoxicity at 10 µM turned out to be 1.34%.

As to `Cc1nc(CN2CCc3ncnc(C4CC4)c3CC2)cs1`, the cytotoxicity at 10 µM is -81.9%.

Values taken from ChEMBL document CHEMBL4513216, “Probing the Open Global Health Chemical Diversity Library for Multistage-Active Starting Points for Next-Generation Antimalarials” (ACS Infect Dis, 2020).
